Measurements taken from ChEMBL document CHEMBL2321845, “Discovery of 4-Aryl-2-benzoyl-imidazoles as tubulin polymerization inhibitor with potent antiproliferative properties” (J Med Chem, 2013).

Experiments:
[1] = system: LNCaP; experiment: Cytotoxicity against human LNCAP cells assessed as growth inhibition after 96 hrs by SRB assay; format: functional, cell-based
Outline: (§1)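 Plated at 1000–5000 cells/well depending on growth rate and treated with graded compound concentrations for 96 h, three to five replicates. Cell number was measured by SRB: 10% TCA fixation, 0.4% SRB staining, absorbance at 540 nm. IC50 relative to untreated control came from a nonlinear regression fit.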

[2] = system: PC-3; experiment: Cytotoxicity against human PC3 cells assessed as growth inhibition after 96 hrs by SRB assay; format: functional, cell-based; conditions: PC-3, 96 h; outline: as §1
[3] = system: PPC-1; experiment: Cytotoxicity against human PPC1 cells assessed as growth inhibition after 96 hrs by SRB assay; format: functional, cell-based; conditions: PPC-1, 96 h; outline: as §1
[4] = system: DU-145; experiment: Cytotoxicity against human DU145 cells assessed as growth inhibition after 96 hrs by SRB assay; format: functional, cell-based
[5] = system: A-375; experiment: Cytotoxicity against human A375 cells assessed as growth inhibition after 48 hrs by SRB assay; format: functional, cell-based; conditions: A-375, 48 h
Outline: (§2)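 Melanoma cells from ATCC, grown in DMEM with 10% FBS at 37°C under 5% CO2. Seeded at 1000–5000 cells/well according to growth rate and exposed to a range of compound concentrations for 48 h, in three to five replicates. Cells were fixed with 10% TCA, stained with 0.4% SRB and read at 540 nm.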

[6] = system: MDA-MB-435; experiment: Cytotoxicity against human MDA-MB-435 cells assessed as growth inhibition after 48 hrs by SRB assay; format: functional, cell-based; conditions: MDA-MB-435, 48 h
[7] = Cytotoxicity against human MDA-MB-435/LCC6MDR1 cells assessed as growth inhibition after 48 hrs by SRB assay; format: functional, cell-based, MDA-MB-435/LCC6 MDR1
[8] = Cytotoxicity against human WM164 cells assessed as growth inhibition after 48 hrs by SRB assay; format: functional, cell-based; conditions: WM164, 48 h
Outline: as §2, with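 “nm. IC50 (50% growth inhibition versus untreated control) was taken from nonlinear regression of % survival against concentration.” for “nm.”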

[9] = Homo sapiens, MDA-MB-435/LCC6 MDR1, 48 h

Row | SMILES | IC50 [1] [nM] | IC50 [2] [nM] | IC50 [3] [nM] | IC50 ([4]; Homo sapiens, DU-145, 96 h) [nM] | IC50 [5] [nM] | IC50 [6] [nM] | IC50 [7, 9] [nM] | IC50 [8] [nM] | IC50 ([4]; du-145) [nM] | IC50 ([7]; mda-mb-435/lcc6 mdr1) [nM]
1 | Cc1ccc(C(=O)c2nc(-c3ccc(C)cc3)c[nH]2)cc1 | 3760 | 5160 | 2400 | 6540 | 2540 | 3020 | 3270 | 3690 | – | –
2 | CCc1[nH]c(C(=O)c2cc(OC)c(OC)c(OC)c2)nc1-c1ccccc1 | 2030 | 3650 | 2080 | 5080 | 2150 | 8800 | 5110 | 5510 | – | –
3 | COc1cc(C(=O)c2nc(-c3cc(OC)c(OC)c(OC)c3)c[nH]2)cc(OC)c1OC | > 50000 | > 50000 | > 50000 | > 50000 | > 50000 | > 50000 | > 50000 | > 50000 | – | –
4 | COc1cc(-c2c[nH]c(C(=O)c3ccc(O)cc3)n2)cc(OC)c1OC | – | – | – | – | > 50000 | > 50000 | > 50000 | > 50000 | – | –
5 | CCc1[nH]c(Cc2cc(OC)c(OC)c(OC)c2)nc1-c1ccccc1 | – | – | – | – | – | > 50000 | > 50000 | – | – | –
6 | COc1cc(C(=O)c2nc(-c3ccc(C)cc3)c[nH]2)cc(OC)c1OC | 13 | – | – | – | 13 | 27 | 21 | 14 | – | –
7 | COc1cc(Cc2nc(-c3ccccc3)c[nH]2)cc(OC)c1OC | – | – | – | – | 10200 | – | – | – | – | –
8 | COc1cc(C(=O)c2nc(-c3ccccc3)cn2Cc2ccccc2)cc(OC)c1OC | 66 | 72 | 77 | 160 | 104 | 94 | 156 | 34 | – | –
9 | COc1cc(C(=O)c2c[nH]c(-c3ccc(C)cc3)n2)cc(OC)c1OC | – | – | – | – | – | – | – | – | 11 | 11
10 | COc1ccc(-c2c[nH]c(C(=O)c3cc(OC)c(OC)c(OC)c3)n2)cc1 | – | 61 | 54 | 210 | 33 | 55 | 59 | 41 | – | –
11 | COc1cc(-c2c[nH]c(C(=O)c3ccc(N(C)C)cc3)n2)cc(OC)c1OC | – | – | – | – | 47900 | 29200 | 40600 | 46100 | – | –
12 | COc1cc(C(=O)c2nc(-c3ccccc3)cn2C(C)C)cc(OC)c1OC | 62 | 53 | 15 | 114 | 38 | 18 | 44 | 23 | – | –
13 | CN(C)c1ccc(C(=O)c2nc(-c3ccc(N(C)C)cc3)c[nH]2)cc1 | – | – | – | – | > 50000 | > 50000 | > 50000 | > 50000 | – | –
14 | O=C(c1ccc(Cl)cc1)c1nc(-c2ccc(Cl)cc2)c[nH]1 | > 50000 | > 50000 | > 50000 | > 50000 | 35700 | > 50000 | > 50000 | > 50000 | – | –
15 | O=C(c1ccc(O)cc1)c1nc(-c2ccc(O)cc2)c[nH]1 | – | – | – | – | 38800 | 48000 | 21400 | 48200 | – | –
16 | COc1cc(C(=O)c2nc(-c3ccccc3)cn2-c2cccs2)cc(OC)c1OC | – | – | – | – | 20 | 25 | 27 | 8 | – | –
17 | COc1cc(Cc2nc(-c3ccccc3)c(C)[nH]2)cc(OC)c1OC | – | – | – | – | > 50000 | – | – | – | – | –
18 | COc1cc(C(=O)c2nc(-c3ccc(F)cc3)c[nH]2)cc(OC)c1OC | 114 | 196 | 134 | 353 | 197 | 320 | 263 | 298 | – | –
19 | COc1cc(C(=O)c2nc(-c3ccccc3)c(C)[nH]2)cc(OC)c1OC | 938 | 1620 | 860 | 2000 | 1300 | 1630 | 1590 | 1900 | – | –
